Starred links: 1 amine or outer side, 2 acyl side, 3 side chain; linkers in the order of their positions; H or OH if unused. Positions of bridges follow the written chain, without caps; N, C: chain ends. Non-standard residues stand in square brackets, D forms with d. Residues, ends and D or L forms follow the SMILES beside them. Chains are numbered I, II in the order given. Actinocin(9to1) = Cc1c2oc3c(C)ccc(C(=O)[*:1])c3nc-2c(C(=O)[*:2])c(N)c1=O; NMeV = CN[C@H](C(=O)O)C(C)C; Sar = CNCC(=O)O
Key:
Calf thymus DNA = test: Binding affinity to calf thymus DNA assessed as reduction in DNA peak by pre-incubation method; type: nucleic-acid assay; parameters: concentration or dose not given beside the values; details: Bos taurus
How it was run: (§1)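 Nucleic acid at 0.1 mg/ml in water; test substance at 1.0 mg/ml in water or MeOH, mixed 1:1 (v/v) and held at ambient temperature for 5–30 min. 40 or 80 µl injected onto a C18 reversed-phase column equilibrated in H2O-MeOH (80:20), 1 ml/min, with 254 nm detection. The free nucleic-acid peak (~1.2 min) was compared with nucleic acid injected alone.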

Nucleic Acid = test: Binding affinity to yeast tRNA assessed as reduction in tRNA peak by pre-incubation method; type: nucleic-acid assay; parameters: concentration or dose not given beside the values; details: Saccharomyces cerevisiae; how it was run: as §1

| Molecule | Activity (Calf thymus DNA) [%] | Activity (Nucleic Acid) [%] |
| --- | --- | --- |
| COC(=O)CC1(O)C=CC(=O)C=C1 | 30 | < 30 |
| COc1ccc2c(c1)c1ccnc3ccc(=O)n2c31 | 30 |  |
| COc1cccc2c1C(=O)c1c(O)c3c(c(O)c1C2=O)C[C@@](O)(C(C)=O)C[C@@H]3O[C@H]1C[C@H](N)[C@H](O)[C@H](C)O1 | 100 |  |
| COc1cc2c(c(OC)c1OC)-c1ccc(OC)c(=O)cc1[C@@H](NC(C)=O)CC2 | < 30 | < 30 |
| Nc1c2ccccc2nc2ccccc12 | > 70 | 100 |
| Cc1c2oc3c(C)ccc(C(=O)N[C@@H]4C(=O)N[C@H](C(C)C)C(=O)N5CCC[C@H]5C(=O)N(C)CC(=O)N(C)[C@@H](C(C)C)C(=O)O[C@@H]4C)c3nc-2c(C(=O)N[C@@H]2C(=O)N[C@H](C(C)C)C(=O)N3CCC[C@H]3C(=O)N(C)CC(=O)N(C)[C@@H](C(C)C)C(=O)O[C@@H]2C)c(N)c1=O (I: T[dV]P[Sar][NMeV] / II: T[dV]P[Sar][NMeV]; ester I:1-I:C, II:1-II:C; linker I:N-II:N via Actinocin(9to1)) | 30 | < 30 |
| CC[n+]1c(-c2ccccc2)c2cc(N)ccc2c2ccc(N)cc21 | 100 | 100 |
| BLEOMYCIN | < 30 | > 70 |
| CC(C)=CC(=O)O[C@@H]1C(C)=C2C(=O)C=C(C)[C@]2(O)[C@H]2OC(=O)C[C@@H]2[C@H]1O | 30 |  |
| C=C1C(=O)O[C@@H]2C3O[C@]3(C)CC/C=C(\C)CC[C@@H]12 (stereo partly specified) | 30 | < 30 |
| CC[C@]1(O)C[C@H]2CN(CCc3c([nH]c4ccccc34)[C@@](C(=O)OC)(c3cc4c(cc3OC)N(C=O)[C@H]3[C@@](O)(C(=O)OC)[C@H](OC(C)=O)[C@]5(CC)C=CCN6CC[C@]43[C@@H]65)C2)C1 | > 70 | 100 |
| COc1cccc2c1C(=O)c1c(O)c3c(c(O)c1C2=O)C[C@@](O)(C(=O)CO)C[C@@H]3O[C@H]1C[C@H](N)[C@H](O)[C@H](C)O1 | 100 | 100 |
| COc1cc2c(c3c1c(=O)c1ccccc1n3C)C=CC(C)(C)O2 | < 30 |  |
| C=C1C(=O)O[C@H]2[C@H]1[C@@H](O)[C@H](O)C(C)=C1C[C@H]3O[C@@]3(C)[C@@H]12 | 30 | < 30 |
| CC[C@]1(O)C[C@@H]2CN(CCc3c([nH]c4ccccc34)[C@@](C(=O)OC)(c3cc4c(cc3OC)N(C)[C@H]3[C@@](O)(C(=O)OC)[C@H](OC(C)=O)[C@]5(CC)C=CCN6CC[C@]43[C@@H]65)C2)C1 | > 70 | 100 |
| C=C1C(=O)O[C@H]2[C@H]1[C@@H](O)[C@H](OC(=O)C=C(C)C)C(C)=C1C[C@H]3O[C@@]3(C)[C@@H]12 | 30 |  |
| COc1cc2c(ccc3c4cc(OC)c(OC)cc4c[n+](C)c23)cc1O | 100 | 100 |
| Cc1c2ccncc2c(C)c2c1[nH]c1ccccc12 | > 70 | 30 |
